Test results reported in PubChem BioAssay AID2520 (Sanford-Burnham Center for Chemical Genomics, 2010).
In all, about 330,000 compounds went through this assay and about 350 (0.11%) were called active.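 How the source made its calls: active means activation more than six SD over the plate average, tested at 20 µM; inactive means the rest.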 The list comes from a sample in which actives are over-represented; it also holds similar structures and randomly drawn compounds.

Each compound was assayed against Apelin receptor (Homo sapiens) (UniProt P35414) (assay: agonists of human apelin receptor APJ, primary screen, CHO-K1 cells, PathHunter beta-arrestin, luminescence (AID 2520)). Conditions: at 20 µM, stronger effect = higher value, 0% DMSO wells, 100% apelin.
Apelin receptor (Homo sapiens), sequence (P35414 whole entry, looked up): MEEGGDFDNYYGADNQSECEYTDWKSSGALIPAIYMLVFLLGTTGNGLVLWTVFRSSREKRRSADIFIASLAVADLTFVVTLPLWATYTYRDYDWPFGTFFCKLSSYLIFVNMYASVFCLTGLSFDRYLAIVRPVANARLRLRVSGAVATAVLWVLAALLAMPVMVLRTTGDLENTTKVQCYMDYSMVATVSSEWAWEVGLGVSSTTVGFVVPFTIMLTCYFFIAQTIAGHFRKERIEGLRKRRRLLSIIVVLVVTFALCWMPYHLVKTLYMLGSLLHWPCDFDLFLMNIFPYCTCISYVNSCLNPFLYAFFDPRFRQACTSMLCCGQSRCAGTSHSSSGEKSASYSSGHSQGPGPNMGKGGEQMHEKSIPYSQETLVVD
Procedure, shortened: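 Incubation: overnight seeding, 90 min compound at 25 °C, 1 h detection; test system: PathHunter CHO-K1 APJ (AGTRL-1) beta-arrestin reporter cells; amount: 1000 cells/well; doses: one dose, 20 µM compound, 1% DMSO; measured by: beta-gal luminescence; measure: agonist-driven arrestin binding to APJ; benchmarks: negative DMSO alone, positive Apelin-13 at 10 nM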

| Compound | activation |
| --- | --- |
| O=C(O)Cc1ccc(NC(=O)C2CCCCC2C(=O)O)cc1 (stereo unspecified) | -3.2% (inactive) |
| O=C(Nc1nnc(C2CC2)s1)C1=NN(C2CCS(=O)(=O)C2)C(=O)CC1 (stereo unspecified) | -2.11% (inactive) |
| O=Cc1ccc(OCc2cn3ccccc3n2)cc1 | -1.42% (inactive) |
| COc1cccc(OC)c1CN(C)C(=O)c1cnccc1C(F)(F)F | -2.03% (inactive) |
| COCCn1nnnc1CN1CCC(NC(=O)Nc2cccc(OC)c2)CC1 | -0.645% (inactive) |
| CN(C(=O)CN1C(=O)NC(C)(CCc2ccccc2)C1=O)c1ccccc1 (stereo unspecified) | -2.66% (inactive) |
| CCc1ccc(N2CC(C(=O)NC3=NCCS3)CC2=O)cc1 (stereo unspecified) | 10.1% (inactive) |
| Cc1csc(SCC(=O)N(c2ccccc2)C(C)C)n1 | -5.06% (inactive) |
| c1ccc(C2CCC(N3CCC(N4CCCCC4)CC3)CC2)cc1 (stereo unspecified) | -3.04% (inactive) |
| O=C(N/N=C/c1cccc(OCc2ccccc2)c1)c1ccc(Br)o1 | 12% (inactive) |
| CSc1cccc(NC(=S)N(C(C)C)C(C)c2ccccn2)c1 (stereo unspecified) | 1.84% (inactive) |
| CCN1C(=O)c2cccc3c(S(=O)(=O)Nc4ccccc4O)ccc1c23 | 2.45% (inactive) |
| Cc1nn(CC(=O)NC2CCCCC2)c(=O)c2cccn12 | -3.35% (inactive) |
| NC(=O)CN1CCCC1c1ccc2c(c1)OCCO2 (stereo unspecified) | 0.777% (inactive) |
| CN(C)c1nc2n(c(=O)n1)CCO2 | -2.79% (inactive) |
| CCOc1cc2[nH]c(=O)n(Cc3ccc(C(=O)NCCCN4CCCC4=O)cc3)c(=O)c2cc1OCC | 3.97% (inactive) |
| COc1ccc(C(=O)O/N=C(\N)Cc2ccc(Cl)cc2Cl)cc1OC | 11.8% (active) |
| CC(NC(=O)c1ccc(Cl)cc1)C(=O)N1CCCCC1 (stereo unspecified) | 0.246% (inactive) |
| COc1ccccc1N(CC(=O)NC1CCCC1)C(=O)C1(C)CC(=O)N=C2C=CC(C)=CN21 (stereo unspecified) | -0.286% (inactive) |
| COc1ccccc1CNC(=O)CN1CCC(n2cnc3cc(F)ccc32)CC1 | -0.106% (inactive) |
| Cn1c(CC(=O)Nc2ccc(F)cc2)nnc1SCC(=O)NC1CCCCC1 | -3.67% (inactive) |
| COc1ccc(C/C(N)=N/OC(=O)c2ccco2)cc1OC | 6.23% (inactive) |
| CCn1c(SCC(=O)NC2CC2)nnc1-c1ccncc1 | -8.09% (inactive) |

| Compound | activation |
| --- | --- |
| CC1=C(C/C=C(\C)CCCC(C)CCCC(C)CCCC(C)C)C(=O)c2ccccc2C1=O (stereo unspecified) | 16.4% (inactive) |
| COc1ccc(CNS(=O)(=O)c2cc(-c3cc(C)no3)ccc2C(C)C)cc1 | 0.556% (inactive) |
| Cn1c(=O)cc(OCCCC(=O)N2CCN(c3ccccn3)CC2)c2ccccc21 | -3.56% (inactive) |
| COC(=O)c1ccc(COc2ccc(/C=N/NC(=O)C(=O)Nc3ccc(OC)cc3)cc2OC)o1 | -4.37% (inactive) |
| Cc1ccc(N(C(=O)Cc2cccs2)C2C=CS(=O)(=O)C2)cc1Cl (stereo unspecified) | -2.42% (inactive) |
| COc1ccccc1NC(=O)C1=C(C)Nc2nc3ccccc3n2C1c1cccs1 (stereo unspecified) | -1.44% (inactive) |
| CC(C)(C)n1nnc(CCc2nnn(C(C)(C)C)n2)n1 | -4.6% (inactive) |
| O=C(c1ccccc1)N1CCN(C(=O)c2cc3nc(-c4ccccc4)cc(C(F)(F)F)n3n2)CC1 | -0.488% (inactive) |
| CC(=O)Nc1ccc(Sc2ccccc2C(=O)N2CCCC2)cn1 | -0.519% (inactive) |
| Cc1ccccc1/[N+]([O-])=C/c1ccncc1 | 1.01% (inactive) |
| Cc1cc(C(=O)NCCc2ccc(Cl)cc2)c(C)o1 | 7.66% (inactive) |
| CN(C)/C=C(\C#N)C(=O)c1cccnc1Oc1cccc(F)c1 | -4.09% (inactive) |
| CN1CCN(c2ncc3c(n2)CC(c2ccccc2F)CC3=O)CC1 (stereo unspecified) | -2.83% (inactive) |
| Cc1c(Cl)c([N+](=O)[O-])nn1Cc1ccc(C(=O)N/N=C\c2cc(Cl)ccc2O)o1 | 1.67% (inactive) |
| CCN1CN(Cc2ccccc2)CNC1=S | -0.233% (inactive) |
| COc1cccc(N(CC(=O)NC2CCCC2)C(=O)Cn2nnc(-c3ccc(C)cc3)n2)c1 | 0.507% (inactive) |
| O=S(=O)([N-]c1nc2ccccc2nc1-[n+]1ccc(Cc2ccccc2)cc1)c1ccc(Br)s1 | 3.3% (inactive) |
| Cc1noc(C)c1C(=O)NCC1COc2ccccc2O1 (stereo unspecified) | -2.37% (inactive) |
| O=C(CCS(=O)(=O)c1ccc2c(c1)NC(=O)CS2)NCc1ccccc1Cl | 0.174% (inactive) |
| Cc1ccnc(SCCn2c(N(C)Cc3ccccc3)nc3c2c(=O)n(C)c(=O)n3C)n1 | -0.694% (inactive) |
| O=C(O)c1cccc2c1C(=O)N(C1CCCCC1)C2 | -1.33% (inactive) |
| CCN1C(=O)c2cccc3c(N)ccc1c23 | 24% (active) |
| O=C(N[C@@H](Cc1c[nH]c2ccccc12)C(=O)O)OCC1c2ccccc2-c2ccccc21 | 7.88% (inactive) |

| Compound | activation |
| --- | --- |
| COC(=O)C1C(=O)CC(C)(O)C(C(=O)OC)C1c1ccc2c(c1)OCO2 (stereo unspecified) | 2.74% (inactive) |
| COc1cccc(N(CC(=O)NC2CCCC2)C(=O)Cn2nnc(-c3ccc(C)o3)n2)c1 | 2.12% (inactive) |
| CCOC(=O)C1C(c2ccc(OC)c(OC)c2)c2c([nH][nH]c2=O)CC1(C)O (stereo unspecified) | 0.0386% (inactive) |
| CC1(C)NC(=O)N(CC(=O)N2CCN(S(=O)(=O)c3ccccc3F)CC2)C1=O | -2.41% (inactive) |
| CCCN(c1ccc(C(C)C)cc1)S(=O)(=O)c1c(C)[nH]c(=O)[nH]c1=O | -2.76% (inactive) |
| CCn1c(CSCc2c(Cl)cccc2Cl)n[nH]c1=S | -4.78% (inactive) |
| CCOc1cc2[nH]c(=S)n(CCN3CCCCC3C)c(=O)c2cc1OCC (stereo unspecified) | 7.97% (inactive) |
| COc1ccc(NC(=O)CSc2nncc(=O)n2N)cc1OC | -6.25% (inactive) |
| Cc1ccc(C(=O)O)cc1-c1ccc(/C=C2\SC(=O)N(CC(=O)Nc3ccc4c(c3)OCO4)C2=O)o1 | 0.103% (inactive) |
| Cc1cc(C(=O)OCC(=O)N2C(C)CCCC2C)c2ccccc2n1 (stereo unspecified) | -2.15% (inactive) |
| CN(C)S(=O)(=O)c1ccc(N/C=C(\[N+](=O)[O-])S(=O)(=O)c2ccccc2)cc1 | -4.82% (inactive) |
| CSCCC(C(=O)NC1=NCCS1)N1C(=O)c2ccccc2C1=O (stereo unspecified) | 0.0635% (inactive) |
| CN(C)N1C(N)=C(C#N)C(c2ccc(Br)cc2)C2=C1CCCC2=O (stereo unspecified) | 0.53% (inactive) |
| CCCc1ccc(OCc2ccc(C(=O)N/N=C/c3cccc([N+](=O)[O-])c3)o2)c(OC)c1 | 47.7% (active) |
| CCOC(=O)c1sc(=NC(=O)/C=C/c2cccs2)n(C)c1C | -1.39% (inactive) |
| Cc1ccc(S(=O)(=O)N(C)C)cc1NC(=O)/C=C/c1cccs1 | 2.48% (inactive) |
| CN(CC(=O)NCCc1ccc(S(N)(=O)=O)cc1)CC(=O)Nc1ccc(Cl)cc1 | -2.04% (inactive) |
| Cn1ccnc1-c1nnn(-c2ccc(F)cc2)n1 | -4.89% (inactive) |
| COc1ccc(C)cc1NC(=O)c1cc(-c2ccccc2)nc2c1cnn2C(C)C | -4.65% (inactive) |
| CCN(CC)CCNc1nc(-c2ccc(OC(F)F)cc2)c(C)s1 | -1.98% (inactive) |
| CCCCC(=O)Nc1cc(C)c2c(=O)oc3ccccc3c2n1 | 7.83% (inactive) |
| COc1ccccc1N(C)S(=O)(=O)c1ccc(Cl)c(C(=O)Nc2ccncc2)c1 | 4.67% (inactive) |
| Cc1n[nH]c(=O)n1-c1ccc(Oc2ccccc2)cc1 | -4.14% (inactive) |

| Compound | activation |
| --- | --- |
| CN1CCN(CCCCOc2ccccc2-c2ccccc2)CC1 | 3.27% (inactive) |
| Cc1ccc(NS(=O)(=O)c2ccc(-c3ccc(=O)[nH]n3)o2)c(C)c1 | 2.4% (inactive) |
| CCc1ccc(CN2C(=O)c3ccccc3C2C(=O)NCC2CCCO2)cc1 (stereo unspecified) | 1.09% (inactive) |
| COc1ccc(C(=O)ON=C2c3ccccc3-c3ccccc32)cc1OC | -1.57% (inactive) |
| CN1C(=O)c2ccccc2C(C(=O)NCCCN2CCCC2)C1c1c[nH]c2ccccc12 (stereo unspecified) | -1.97% (inactive) |
| O=C(c1cnn2ccccc12)N1CCc2ccccc21 | -0.0654% (inactive) |
| O=C(O)C1CCCN1S(=O)(=O)c1ccc(Br)cc1 (stereo unspecified) | -2.7% (inactive) |
| CN(C(=O)c1cccc(NC(=O)Cc2ccc([N+](=O)[O-])cc2)c1)C1CCC1 | 0.477% (inactive) |
| CC(=O)NCC(=O)N1CCC(n2nccc2NC(=O)CCCc2ccccc2)CC1 | -2.51% (inactive) |
| CN1CCN(CC#CCC2(O)c3ccccc3-c3ccccc32)CC1 | -0.677% (inactive) |
| O=C(NCCc1ccc(Cl)cc1)C1CCCN1C(=O)NCc1ccccc1 (stereo unspecified) | 0.456% (inactive) |
| O=C(Nc1ccc(F)c([N+](=O)[O-])c1)C1CC(=O)N(Cc2ccccc2)C1 (stereo unspecified) | -2.4% (inactive) |
| CC(C)(C)Nc1c(N)c(=O)oc2ccccc12 | -1.36% (inactive) |
| O=C1CCC(=O)N1c1ccc(NCCc2ccccc2F)c([N+](=O)[O-])c1 | -3.51% (inactive) |
| Cc1cc(C)nc(SCc2nnc(SCC(=O)Nc3ncc(C)s3)n2Cc2ccco2)n1 | -3.79% (inactive) |
| CCCCCCCCCCCCC(NC(C)=O)(C(=O)OCC)C(=O)OCC | -3.1% (inactive) |
| COc1cc(C(=O)Nc2cc(C(F)(F)F)ccc2N2CCOCC2)ccc1O | -3.45% (inactive) |
| CCC(=O)Nc1c(C)n[nH]c1C | -0.823% (inactive) |
| Cc1ccccc1-n1nnc2c(=O)oc3ccccc3c21 | 10.2% (active) |
| CC1=NN(C(=O)CCc2ccccc2O)C(O)(C(F)(F)F)C1 (stereo unspecified) | -2.46% (inactive) |
| Cc1cc(NC(=O)Nc2ccccc2[N+](=O)[O-])no1 | -0.224% (inactive) |
| Cc1cc(C)nc(NC2=NCC(=O)N2c2ccc(Cl)cc2)n1 | -2.04% (inactive) |
